From ChEMBL document CHEMBL1154678, “beta-Lactams derived from a carbapenem chiron are selective inhibitors of human fatty acid amide hydrolase versus human monoacylglycerol lipase” (J Med Chem, 2009)

T1: Monoglyceride lipase (Homo sapiens) (UniProt Q99685)
T1 sequence (whole entry): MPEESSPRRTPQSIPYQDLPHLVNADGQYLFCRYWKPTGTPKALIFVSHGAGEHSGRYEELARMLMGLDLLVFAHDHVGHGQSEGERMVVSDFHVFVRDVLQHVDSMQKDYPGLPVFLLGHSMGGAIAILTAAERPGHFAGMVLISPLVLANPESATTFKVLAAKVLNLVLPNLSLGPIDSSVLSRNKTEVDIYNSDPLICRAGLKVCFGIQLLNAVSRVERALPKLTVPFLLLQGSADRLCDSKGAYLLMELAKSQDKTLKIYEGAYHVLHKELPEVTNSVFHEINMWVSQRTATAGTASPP

T2: Fatty-acid amide hydrolase 1 (Homo sapiens, UniProt O00519)
T2 sequence (O00519 whole entry): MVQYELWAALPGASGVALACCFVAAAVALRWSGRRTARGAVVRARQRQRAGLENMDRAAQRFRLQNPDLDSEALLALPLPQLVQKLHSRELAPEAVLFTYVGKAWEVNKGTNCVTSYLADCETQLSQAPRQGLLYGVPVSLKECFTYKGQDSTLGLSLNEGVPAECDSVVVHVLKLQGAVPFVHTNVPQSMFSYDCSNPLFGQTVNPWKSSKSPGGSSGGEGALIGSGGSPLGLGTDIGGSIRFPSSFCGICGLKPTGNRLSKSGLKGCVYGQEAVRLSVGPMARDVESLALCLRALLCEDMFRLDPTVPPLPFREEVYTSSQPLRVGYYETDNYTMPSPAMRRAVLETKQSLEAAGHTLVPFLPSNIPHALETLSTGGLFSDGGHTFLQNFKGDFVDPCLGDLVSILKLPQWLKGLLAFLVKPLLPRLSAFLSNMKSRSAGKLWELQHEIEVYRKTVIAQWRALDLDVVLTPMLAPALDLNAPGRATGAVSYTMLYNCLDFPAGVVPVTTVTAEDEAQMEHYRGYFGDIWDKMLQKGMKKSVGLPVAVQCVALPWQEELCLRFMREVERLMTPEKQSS

T3: Monoglyceride lipase (Homo sapiens, UniProt Q99685)
T3 sequence (Q99685 whole entry): T1 sequence (whole entry)

B1: Fatty-acid amide hydrolase 1 (Homo sapiens), O00519 (protein)
chain: T2 sequence (O00519 whole entry)

Legend:
[1] = biological target: T1, Monoglyceride lipase (Homo sapiens); experiment: Inhibition of human recombinant MGL using 2-oleoylglycerol at 100 uM by competitive hydrolysis assay
[2] = biological target: T2, Fatty-acid amide hydrolase 1; experiment: Inhibition of human recombinant FAAH using [3H]anandamide by competitive hydrolysis assay
Procedure, shortened: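 Compounds were added in DMSO, with DMSO alone as control, plus [3H]-AEA at 2 μM final, 37 °C for 10 min. The reaction was stopped on ice with cold chloroform/methanol (1:1), and the aqueous phase was counted by LSC with the buffer-only blank subtracted. IC50 is the mean of three independent experiments.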

[3] = biological target: T1, Monoglyceride lipase (Homo sapiens); experiment: Inhibition of human recombinant MGL using 2-oleoylglycerol at 1 uM by competitive hydrolysis assay
[4] = biological target: T3, Monoglyceride lipase; experiment: Inhibition of human recombinant MGL using 2-oleoylglycerol by competitive hydrolysis assay
Procedure, shortened: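 Compounds were added in DMSO, with DMSO as control, plus [3H]-2-oleoylglycerol at 2 μM final, 37 °C for 10 min. Ice-cold chloroform/methanol (1:1) quench, and the methanol/buffer phase was counted by LSC with the blank subtracted. Results are means of three independent assays.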

[5] = substrate: C=CCCC(=O)N1C[C@@H]([C@@H](C)OC(=O)CCCc2ccccc2)C1=O; experiment: Hydrolytic activity of human recombinant FAAH at 45 nM by liquid scintillation counting
[6] = substrate: C=CCCC(=O)N1C[C@@H]([C@@H](C)OC(=O)CCCc2ccccc2)C1=O; experiment: Hydrolytic activity of human recombinant FAAH at 15 nM by liquid scintillation counting

Molecule | inhibition [1] [%] | IC50 [2] [µM] | inhibition [3] [%] | IC50 ([4]; read-out: IC50) [µM] | IC50 [4] [µM] | Vmax [5] [nmol/min/mg] | Vmax [6] [nmol/min/mg]
CC(=O)O[C@@H]1[C@@H]([C@@H](C)O)C(=O)N1C(=O)CCCc1ccccc1 | 61 | 183 |  |  |  |  | 
C[C@@H](OC(=O)CCCCc1ccccc1)[C@@H]1CN(C(=O)CCc2ccccc2)C1=O | 100 | 0.091 | 0 |  |  |  | 
C[C@@H](OC(=O)CCCc1ccccc1)[C@@H]1CN(C(=O)CCCc2ccccc2)C1=O | 100 | 0.03 | 0 |  |  |  | 
C=CCCCC(=O)N1C[C@@H]([C@@H](C)OC(=O)CCCc2ccccc2)C1=O | 85 | 0.01 |  | 8.51 |  |  | 
CC(=O)O[C@@H]1[C@@H]([C@@H](C)OC(=O)CCc2ccccc2)C(=O)N1C(=O)CCCc1ccccc1 | 100 | 5.12 | 0 |  |  |  | 
C[C@@H](OC(=O)Cc1ccc(-c2ccccc2)cc1)[C@@H]1CN(C(=O)CCCCc2ccccc2)C1=O | 25 | 0.236 |  |  |  |  | 
C[C@@H](OC(=O)Cc1ccc(-c2ccccc2)cc1)[C@@H]1CN(C(=O)CCCc2ccccc2)C1=O | 0 | 0.032 |  |  |  |  | 
CC(=O)O[C@@H]1[C@@H]([C@@H](C)O)C(=O)N1C(=O)CCc1ccccc1 | 48 | 224 |  |  |  |  | 
C=CCCC(=O)O[C@H](C)[C@H]1C(=O)N(C(=O)CCC=C)[C@@H]1OC(C)=O | 99 | 1.9 | 33 | 133 |  |  | 
C[C@@H](OC(=O)CCCc1ccccc1)[C@@H]1CN(C(=O)CCc2ccccc2)C1=O | 100 | 0.049 | 0 |  |  |  | 
C[C@@H](OC(=O)Cc1ccc(-c2ccccc2)cc1)[C@@H]1CNC1=O | 16 | 6.5 |  |  |  |  | 
CC(=O)O[C@@H]1[C@@H]([C@@H](C)OC(=O)CCCc2ccccc2)C(=O)N1C(=O)CCCc1ccccc1 | 100 | 3.12 | 0 |  |  |  | 
CC(=O)O[C@@H]1[C@@H]([C@@H](C)OC(=O)Cc2ccc(-c3ccccc3)cc2)C(=O)N1C(=O)CCCc1ccccc1 | 100 | 0.708 | 0 |  |  |  | 
C[C@@H](O)[C@@H]1CN(C(=O)CCc2ccccc2)C1=O | 8 | 409 |  |  |  |  | 
CC(=O)O[C@@H]1[C@@H]([C@@H](C)OC(=O)CCCc2ccccc2)C(=O)N1C(=O)CCc1ccccc1 | 100 | 0.96 | 0 |  |  |  | 
C=CCCCC(=O)N1C[C@@H]([C@@H](C)OC(=O)Cc2ccc(-c3ccccc3)cc2)C1=O | 67 | 0.014 |  | 14.6 |  |  | 
C[C@@H](OC(=O)CCc1ccccc1)[C@@H]1CN(C(=O)CCc2ccccc2)C1=O | 100 | 0.157 | 0 |  |  |  | 
C=CCCC(=O)N1C[C@@H]([C@@H](C)O)C1=O | 89 | 7.9 | 8 |  |  |  | 
C=CCCC(=O)O[C@H](C)[C@@H]1CN(C(=O)CCC=C)C1=O | 99 | 0.098 |  | 23.3 |  |  | 
CC(=O)O[C@@H]1[C@@H]([C@@H](C)OC(=O)Cc2ccc(-c3ccccc3)cc2)C(=O)N1C(=O)CCc1ccccc1 | 66 | 0.826 |  |  |  |  | 
C[C@@H](OC(=O)CCCc1ccccc1)[C@@H]1CN(C(=O)CCCCc2ccccc2)C1=O | 39 | 0.449 |  |  |  |  | 
C[C@@H](OC(=O)CCc1ccccc1)[C@@H]1CN(C(=O)CCCc2ccccc2)C1=O | 54 | 0.057 |  |  |  |  | 
C[C@@H](OC(=O)CCCCc1ccccc1)[C@@H]1CN(C(=O)CCCc2ccccc2)C1=O | 59 | 0.045 |  |  |  |  | 
C=CCCC(=O)N1C[C@@H]([C@@H](C)OC(=O)Cc2ccc(-c3ccccc3)cc2)C1=O | 91 | 0.012 |  | 1.84 |  |  | 
C=CCCCC(=O)O[C@H](C)[C@@H]1CN(C(=O)CCC=C)C1=O | 8 | 0.032 |  | 4.72 | 4.72 |  | 
C=CCCC(=O)N1C[C@@H]([C@@H](C)OC(=O)CCCc2ccccc2)C1=O | 89 | 0.005 |  | 4.06 |  |  | 
CC(=O)O[C@@H]1[C@@H]([C@@H](C)OC(=O)CCc2ccccc2)C(=O)N1C(=O)CCc1ccccc1 | 100 | 2.02 | 0 |  |  |  | 
C[C@@H](OC(=O)Cc1ccc(-c2ccccc2)cc1)[C@@H]1CN(C(=O)CCc2ccccc2)C1=O | 31 | 0.05 |  |  |  |  | 
C=CCCC(=O)N1C(=O)[C@H]([C@@H](C)O)[C@H]1OC(C)=O | 16 | 537 |  |  |  |  | 
B1 |  |  |  |  |  | 11.9 | 12.8
